MMP13 inh: human MMP13 inhibitors, primary screen, biochemical, FRET peptide cleavage. inhibition, % at 4 µM. Collagenase 3 (Homo sapiens), P45452. actives 0.07% (n = 65,000). MMP-13 fTHP FRET cleavage, Mca fluorescence. AID 570, 2006;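 active = inhibition above the mean of compound-free control plate wells plus 3 SD, cut at about 14% in these data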;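 also: 0% = DMSO wells and 100% = wells with reference MMP-13 inhibitor after basal subtraction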
SF1 activator: activators of human SF-1, primary screen, cell-based, CHO-K1, Gal4-SF-1 LBD, luciferase luminescence; Steroidogenic factor 1 (Homo sapiens), Q13285; CHO-K1 Gal4-SF-1 LBD luciferase reporter; % increase over DMSO SF-1-specific signal; activation, % at 10 µM; actives 1.9% (n = 65,000); AID 522, 2006;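 active = activation above the mean activation of all tested compounds plus 3 SD, cut at about 50% in these data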
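System: CHO-K1 cells with Gal4–hSF-1 LBD chimera plus Gal4-driven luciferase; quantity: 4,000 CHO-K1 cells per well; compound: one dose, 10 µM compound, 1% DMSO; times: 20 h compound treatment, 37 °C; measured by: SteadyLite luciferase luminescence; read-out: percent activation versus DMSO; benchmarks: DMSO and mock-transfected background; replicates: one test per compound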
RORA act: activators of orphan receptor RORA, primary screen, cell-based, luminescence; Nuclear receptor ROR-alpha (Homo sapiens), P35398; CHO-K1 Gal4-RORA LBD luciferase reporter; percent increase over mock-subtracted basal signal; activation, % at 10 µM; actives 1.5% (n = 65,000);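 active = activation above the mean of all tested compounds plus 3 SD, cut at about 49% in these data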;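 also: 0% = DMSO-treated RORA cells and 100% = added signal equal to DMSO minus mock-transfected cells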
MT1-MMP txn act: MT1-MMP promoter reporter activation – cell-based, luciferase luminescence, primary screen; HT1080 MT1-MMP promoter luciferase reporter, overnight; stronger effect = higher value; activation factor at 10 µM; actives 0.16% (n = 86,000); AID 750, 2007;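 active = activation factor of at least 2 for MT1-MMP transcription at 10 µM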
TNAP act DEA: human TNAP enzyme activators, primary screen, biochemical, luminescent, intermediate phosphate acceptor level; purified TNAP, CDP-star luminescence, 100 mM DEA, 30 min; stronger effect = higher value; scale: 0 levamisole-inhibited, 1 vehicle-only enzyme; activation factor at 20 µM; 64,000 tested, under 10 active; AID 813, 2007;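 active = activation factor of at least 2 at 20 µM, relative to controls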
Target sequence (P05186 whole entry, looked up): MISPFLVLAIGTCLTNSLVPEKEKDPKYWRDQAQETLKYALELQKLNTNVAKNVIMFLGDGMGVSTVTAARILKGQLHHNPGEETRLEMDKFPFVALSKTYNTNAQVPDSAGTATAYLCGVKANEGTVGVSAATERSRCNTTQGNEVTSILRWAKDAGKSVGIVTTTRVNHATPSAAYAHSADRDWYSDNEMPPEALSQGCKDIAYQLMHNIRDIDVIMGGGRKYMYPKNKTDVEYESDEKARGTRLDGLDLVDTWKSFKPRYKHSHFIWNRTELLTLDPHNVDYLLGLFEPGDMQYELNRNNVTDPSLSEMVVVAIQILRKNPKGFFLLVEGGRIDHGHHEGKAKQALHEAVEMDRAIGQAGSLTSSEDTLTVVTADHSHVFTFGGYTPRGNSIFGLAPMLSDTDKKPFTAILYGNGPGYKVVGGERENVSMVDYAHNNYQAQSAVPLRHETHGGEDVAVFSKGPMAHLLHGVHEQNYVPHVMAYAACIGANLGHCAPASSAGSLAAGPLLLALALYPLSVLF
* hit, by the source's call; . = no result given. This is a sample that favours compounds with a hit; in the whole collection about 2.1% have one here.

SMILES | MMP13 inh | SF1 activator | RORA act | MT1-MMP txn act | TNAP act DEA
O=C(CSc1ncnc2ccccc12)N1CCCC1 | 2 | 18 | 55* | 1.4 | 1
COC(=O)C1CC1C(NC(=O)[C@@H]1CCCN1)c1ccccc1 (some centres not stated) | . | . | . | 1.2 | .
CCCCNc1nc(-c2ccccc2)cc(C(F)(F)F)c1C(N)=O | . | . | . | 1.2 | .
NC(=O)c1ccsc1NC(=O)COc1ccccc1 | 3 | 68* | 30 | 1.3 | 1
O=C(Cc1cn2ccsc2n1)OCc1ccccc1 | 0 | 11 | 6 | 1 | 1
COc1cccc(-c2nnc3sc(-c4cccs4)nn23)c1 | -3 | 70* | 30 | 1.8 | 0.8
CC(C)c1ccc(C(=O)CSc2ncn[nH]2)cc1 | 4 | 53* | 53* | 1.4 | 1
Cc1nc(N)sc1-c1csc(Nc2ccc(Cl)cn2)n1 | 16* | 26 | 20 | 1.2 | 1
COc1ccc2c(c1)CCc1c(C(=O)NCc3cccnc3)noc1-2 | 2 | 39 | 46 | 1.2 | 0.9
CCOC(=O)C1CCN(S(=O)(=O)c2ccc(-c3nc4ccccc4s3)s2)CC1 | -8 | 68* | 10 | 1.7 | 0.9
CCOC(=O)N1CCN(C(=O)c2cc(-c3ccc(OCC)cc3)nc3ccccc23)CC1 | -131 | 71* | 136* | 0.8 | 0.8
CCOC(=O)c1sc2nc(NC(=O)COc3ccccc3)sc2c1C | -8 | 16 | 6 | 1.1 | 1
O=C(Nc1ccc(NC(=O)C2CCCCC2)nc1)c1ccco1 | . | . | . | 1.5 | .
COC(=O)c1ccc(NC(=O)Cc2ccc(C)cc2)cc1 | . | . | . | 1 | .
CC1CCc2c(sc(NC(=O)c3noc4c3CCCC4)c2C(N)=O)C1 (configuration not stated) | -3 | 50* | 101* | 1.8 | 0.9
CCOc1ccc(-c2cc(C(=O)N3CCN(c4ccccn4)CC3)c3ccccc3n2)cc1 | -11 | 91* | 76* | 0.9 | 0.9
CCOC(=O)CSC1=C(C#N)C(c2ccc(C)s2)CC(=O)N1 (configuration not stated) | 2 | 26 | 54* | 0.5 | 0.9
O=C1c2ccccc2C(=O)N1CCOc1ccccc1 | . | . | . | 2.1* | .
COc1ccc(C(=O)c2ccc(OC)c(N)c2)cc1N | 6 | 42 | 66* | 0.8 | 0.9
CCOc1ccc2nc(SCC(=O)c3cccs3)sc2c1 | 2 | 54* | 26 | 1.3 | 0.8
Cc1cc2n(n1)C(c1ccccc1)Nc1ccccc1-2 (configuration not stated) | -12 | 8 | -18 | 1 | 0.9
O=C(CN1CCOCC1)Nc1ccc(-c2nc3ccccc3[nH]2)cc1 | -2 | 52* | 38 | . | 0.9
Cc1nc(NC(=O)c2ccc(Br)o2)sc1C | . | . | . | 1.2 | .
CCOc1ccc(-c2nnc(-c3cccs3)o2)cc1OCC | -114 | 17 | 53* | 1.4 | 0.9
COC(=O)N1[C@H](Cc2ccccc2)C=C[C@]1(C)C(=O)NCc1ccc(N(C)C)cc1 | . | . | . | 1.1 | .
SMILES | MMP13 inh | SF1 activator | RORA act | MT1-MMP txn act | TNAP act DEA
CC(=O)c1c[nH]c2ccc(C)cc2c1=O | -12 | -10 | 0 | 1 | 1
Cc1cnc(C(=O)Nc2nnc(C)s2)cn1 | -1 | 1 | -2 | 1.2 | 0.9
Cc1nc(NC(=O)c2cc3c(s2)CCCCC3)sc1C(=O)N(C)C | 2 | 60* | 48 | 1.6 | 1
O=C(Nc1ccc2nc(-c3ccc(Br)o3)[nH]c2c1)c1cccs1 | 0 | 6 | 62* | 1.3 | 1
Cc1cc(C)c2nc(NC(=O)c3cc(C)on3)sc2c1 | . | . | . | 1.3 | .
Cn1c(=O)cc(N)n(Cc2ccccc2)c1=O | . | . | . | 1.1 | .
COCCn1c(C(=O)N(C)C)cc2c1C[C@H]1CN(C(=O)c3ccccc3)[C@@](Cc3ccc(OC)cc3)(C(=O)OC)[C@@H]21 | . | . | . | 1.2 | .
COc1cccc(-c2nn(C)c3sc(C(=O)Nc4ccc5c(c4)OCCO5)cc23)c1 | 4 | 80* | 56* | 1.8 | 0.8
CCC1=C2CC[C@H]3C(=O)N(CC)C(=O)[C@H]3[C@H]2[C@@]2(C)C(=NCCc3c[nH]c4ccccc34)OC(=O)N2C1=O | . | . | . | 1.2 | .
CCC/C=C(\CCC)C(NC(=O)C(C)(C)C)c1ccc(C(=O)OC)cc1 (configuration not stated) | . | . | . | 1.1 | .
CC(C)(Oc1ccc(Br)cc1)C(=O)N1CCc2ccccc21 | . | . | . | 1.1 | .
Fc1cnc(N2CCOCC2)nc1N1CCc2ccccc21 | -6 | 55* | 6 | 1.2 | 0.9
COC(=O)c1ccc(C23CC2(C(NP(=O)(c2ccccc2)c2ccccc2)c2ccccc2)C3)cc1 (configuration not stated) | . | . | . | 1.2 | .
Clc1ccc(SCc2cn3ccsc3n2)cc1 | 1 | 58* | 30 | 1.9 | 0.7
CC(=O)c1c(C)[nH]c(C(=O)OCCCCN2C(=O)c3ccccc3C2=O)c1C | -1 | -84 | -78 | 1 | 0.9
CCCCCCN(C(=O)CCCCCN1C(=O)NC(c2ccccc2-c2ccccc2)C(C(=O)OCc2ccccc2)=C1C)C(C(=O)NCCCC)c1ccc(OCC(=O)OC)c(C(=O)OC)c1 (configuration not stated) | . | . | . | 1.1 | .
CCCC[C@@H]1C[C@H]1C(NC(=O)Cc1ccccc1)c1ccc(Cl)cc1 (some centres not stated) | . | . | . | 1.2 | .
CC(=O)Nc1ccc(NC2=CC(=O)CC(C)(C)C2)cc1 | -4 | 10 | -13 | 1.1 | 0.9
CCc1c2c(nc3cccc(OC)c13)OC(CC)C2 (configuration not stated) | . | . | . | 1.2 | .
O=C(Cn1c(=O)[nH]c2ccsc2c1=O)NC1CCCCCC1 | 3 | 8 | -8 | 1 | 0.9
Cc1cc(NCCCN2CCOCC2)n2ncc(-c3ccccc3)c2n1 | -17 | 107* | 54* | 1.8 | 0.9
O=C(OCc1nc2ccccc2s1)c1cnccn1 | 1 | 54* | 53* | 1.7 | 0.9
COC(=O)[C@@H]1C[C@@H]2CC[C@@H](O)C[C@@H]2N1Cc1ccc(C)s1 | . | . | . | 1.1 | .
CCn1c(SCC(=O)C(C)(C)C)nnc1-c1ccccn1 | 16* | -4 | 0 | 1.2 | 0.9
CC(=O)c1ccc(NC(=O)c2noc3c2CCCCC3)cc1 | 2 | 32 | 50* | 1.4 | 0.9
SMILES | MMP13 inh | SF1 activator | RORA act | MT1-MMP txn act | TNAP act DEA
Cc1cccc2[nH]c(-c3ccc(NC(=O)c4ccco4)cc3)nc12 | 3 | 74* | 30 | 1.9 | 0.9
CC(=O)N1CCc2c(sc(NC(=O)c3ccc4c(c3)OCCO4)c2C#N)C1 | -5 | 77* | 49* | 1.1 | 0.9
Cc1ccc(S(=O)(=O)/N=C2/C=C(C3C(=O)CC(C)(C)CC3=O)C(=O)c3ccccc32)cc1 | . | . | . | 2.1* | .
COc1ccc(-c2nc(-c3cccs3)c(-c3cccs3)[nH]2)cc1O | -52 | 4 | 4 | 1.2 | 0.9
OCc1cn(-c2ccccc2)nc1-c1ccc2c(c1)OCCO2 | -16 | 43 | 73* | 2.1* | 0.9
COC(=O)c1cc(Nc2ncnc3c2cnn3-c2ccccc2)cc(C(=O)OC)c1 | 5 | -11 | 14 | 1.1 | 0.9
Cc1ncsc1C(=O)Nc1nc2c(s1)CC(C)CC2 (configuration not stated) | -2 | 62* | 56* | 1.1 | 1

Bioassay records deposited in PubChem by several laboratories.
